# Square brackets hold non-standard residues; d marks the D form. Peptide text beside a SMILES is read from it. Tic = O=C(O)[C@@H]1Cc2ccccc2CN1
# How the values were obtained:
# [1] = Antiplatelet activity against pig platelet assessed as inhibition of ADP-induced platelet aggregation by spectrophotometry; type: functional, cell-based; conditions: Sus scrofa
# Summary of the method: (§1)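 Pig blood (six pigs) spun 1000 rpm 10 min for PRP, then 1500 rpm 10 min for PPP; PRP adjusted to 2×10^8 platelets/mL with autologous PPP. Compound (final 100 µM to 1 nM, diluted in NS from DMSO/NS stock) or NS added, then inducer at final PAF 0.1 µM, ADP 10 µM, AA 350 µM or thrombin 0.1 U/mL.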
# [2] = Antiplatelet activity against pig platelet assessed as inhibition of PAF-induced platelet aggregation by spectrophotometry; type: functional, cell-based; conditions: Sus scrofa; summary of the method: as §1
# Rattus norvegicus [3] = test: Antithrombotic activity in Wistar rat assessed as thrombus weight at 15 umol/kg, iv (reference value: 28.54 +/- 2.62 mg); type: functional
# [4] = Antiplatelet activity against pig platelet assessed as inhibition of arachidonic acid-induced platelet aggregation by spectrophotometry; type: functional, cell-based; conditions: Sus scrofa; summary of the method: as §1
# [5] = Antiplatelet activity against pig platelet assessed as inhibition of thrombin-induced platelet aggregation by spectrophotometry; type: functional, cell-based; conditions: Sus scrofa; summary of the method: as §1
# Aorta = test: Inhibition of noradrenaline-induced contraction in Wistar rat thoracic aortic ring assessed as vasorelaxant activity at 300 uM treated after noradrenaline challenge; type: functional; parameters: scale not given: the % may be the effect or the level left
# Summary of the method: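 Male Wistar rats, 250–300 g, were decapitated and aortic strips were mounted in 37 °C Krebs solution (pH 7.4) gassed with 95% O2/5% CO2, connected to a tension transducer. Strips were contracted with 59 µM noradrenaline, washed, stabilised 30 min, then re-contracted with 59 µM noradrenaline. At peak contraction, compound in ethanol or ethanol alone was added and relaxation was recorded.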
# [6] = Antiplatelet activity against pig platelet assessed as inhibition of PAF-induced platelet aggregation at 10 uM by spectrophotometry; type: functional; conditions: Sus scrofa; summary of the method: as §1
# [7] = Antiplatelet activity against pig platelet assessed as inhibition of arachidonic acid-induced platelet aggregation at 10 uM by spectrophotometry; type: functional; conditions: Sus scrofa; summary of the method: as §1
# [8] = Antiplatelet activity against pig platelet assessed as inhibition of thrombin-induced platelet aggregation at 10 uM by spectrophotometry; type: functional; conditions: Sus scrofa; summary of the method: as §1
# Rattus norvegicus [9] = test: Antithrombotic activity in Wistar rat assessed as thrombus weight at 15 umol/kg, iv (reference value: 25.99 +/- 2.41 mg); type: functional
# [10] = Antiplatelet activity against pig platelet assessed as inhibition of ADP-induced platelet aggregation at 10 uM by spectrophotometry; type: functional; conditions: Sus scrofa; summary of the method: as §1
# Rattus norvegicus [11] = test: Antithrombotic activity in Wistar rat assessed as thrombus weight at 10 nmol/kg, iv (reference value: 24.09 +/- 2.33 mg); type: functional
Structure (SMILES),Activity (Rattus norvegicus [3]),Activity (Aorta),inhibition at 10 µM [6],inhibition at 10 µM [7],inhibition at 10 µM [8],Activity (Rattus norvegicus [9]),inhibition at 10 µM [10],other results
O=C(O)[C@H](Cc1cc2ccccc2[nH]1)NC(=O)[C@@H]1Cc2ccccc2CN1,21.3 mg,,,,,,,IC50 [1]: 120 nM; IC50 [2]: 668 nM; IC50 [4]: 374 nM; IC50 [5]: 234 nM
NC(=O)C[C@H](NC(=O)[C@@H]1Cc2ccccc2CN1)C(=O)O (H-[Tic]-Asn-OH),20.24 mg,,,,,,,
CCC(C)[C@@H](C(=O)OC)N1C(=O)[C@@H]2Cc3ccccc3CN2C1(C)C (stereo partly specified),,99%,51.3%,49.4%,60.9%,13.32 mg,48.2%,
O=C(O)C[C@H](NC(=O)[C@@H]1Cc2ccccc2CN1)C(=O)O (H-[Tic]-Asp-OH),21.67 mg,,,,,,,
O=C(O)[C@H](CO)NC(=O)[C@@H]1Cc2ccccc2CN1 (H-[Tic]-Ser-OH),23.58 mg,,,,,,,
CC(C)[C@H](NC(=O)[C@@H]1Cc2ccccc2CN1)C(=O)O (H-[Tic]-Val-OH),19.2 mg,,,,,,,
"CCC(C)[C@H](NC(=O)[C@@H]1Cc2ccccc2CN1)C(=O)O (single isomer, unassigned)",20.03 mg,,,,,,,
C[C@@H](O)[C@H](NC(=O)[C@@H]1Cc2ccccc2CN1)C(=O)O (H-[Tic]-Thr-OH),21.25 mg,,,,,,,
CC(C)[C@@H](C(=O)O)N1C(=O)[C@@H]2Cc3ccccc3CN2C1(C)C,,16%,,,,,,IC50 [1]: 175 nM; IC50 [2]: 525 nM; IC50 [4]: 292 nM; IC50 [5]: 610 nM; Activity (Rattus norvegicus [11]): 14.01 mg
C[C@@H](C(=O)O)N1C(=O)[C@@H]2Cc3ccccc3CN2C1(C)C,,8.41%,,,,,,IC50 [1]: 200 nM; IC50 [2]: 576 nM; IC50 [4]: 324 nM; IC50 [5]: 677 nM; Activity (Rattus norvegicus [11]): 15.45 mg
CC1(C)N2Cc3ccccc3C[C@H]2C(=O)N1[C@@H](CC(N)=O)C(=O)O,,3.89%,,,,,,IC50 [1]: 283 nM; IC50 [2]: 777 nM; IC50 [4]: 433 nM; IC50 [5]: 903 nM; Activity (Rattus norvegicus [11]): 20.75 mg
COC(=O)[C@H](CS)N1C(=O)[C@@H]2Cc3ccccc3CN2C1(C)C,,96.3%,53.7%,60.7%,30.8%,12.9 mg,68.9%,
CSCC[C@@H](C(=O)O)N1C(=O)[C@@H]2Cc3ccccc3CN2C1(C)C,,5.58%,,,,,,IC50 [1]: 264 nM; IC50 [2]: 499 nM; IC50 [4]: 408 nM; IC50 [5]: 852 nM; Activity (Rattus norvegicus [11]): 19.56 mg
COC(=O)CC[C@@H](C(=O)OC)N1C(=O)[C@@H]2Cc3ccccc3CN2C1(C)C,,42.48%,45.2%,37.4%,28%,19.9 mg,22.5%,
O=C(O)CNC(=O)[C@@H]1Cc2ccccc2CN1 (H-[Tic]-Gly-OH),20.24 mg,,,,,,,
NC(=O)CC[C@H](NC(=O)[C@@H]1Cc2ccccc2CN1)C(=O)O (H-[Tic]-Gln-OH),22.08 mg,,,,,,,
COC(=O)C[C@@H](C(=O)OC)N1C(=O)[C@@H]2Cc3ccccc3CN2C1(C)C,,64.09%,18.6%,57.7%,60.1%,18.2 mg,24.6%,
COC(=O)[C@H](CCCNC(=N)N[N+](=O)[O-])N1C(=O)[C@@H]2Cc3ccccc3CN2C1(C)C,,6.78%,65.3%,30.6%,31.4%,23.61 mg,58.4%,
CC1(C)N2Cc3ccccc3C[C@H]2C(=O)N1[C@@H](CCCCN)C(=O)O,,12.01%,,,,,,IC50 [1]: 191 nM; IC50 [2]: 561 nM; IC50 [4]: 313 nM; IC50 [5]: 652 nM; Activity (Rattus norvegicus [11]): 14.98 mg
C[C@H](NC(=O)[C@@H]1Cc2ccccc2CN1)C(=O)O (H-[Tic]-Ala-OH),21.4 mg,,,,,,,
COC(=O)CN1C(=O)[C@@H]2Cc3ccccc3CN2C1(C)C,,75.35%,44.5%,58.9%,10.9%,15.21 mg,66.1%,
O=C(O)CC[C@H](NC(=O)[C@@H]1Cc2ccccc2CN1)C(=O)O (H-[Tic]-Glu-OH),19.69 mg,,,,,,,

Structure (SMILES),Activity (Rattus norvegicus [3]),Activity (Aorta),inhibition at 10 µM [6],inhibition at 10 µM [7],inhibition at 10 µM [8],Activity (Rattus norvegicus [9]),inhibition at 10 µM [10],other results
CC1(C)N2Cc3ccccc3C[C@H]2C(=O)N1[C@@H](CCCNC(=N)N)C(=O)O,,32.58%,,,,,,IC50 [1]: 159 nM; IC50 [2]: 486 nM; IC50 [4]: 271 nM; IC50 [5]: 567 nM; Activity (Rattus norvegicus [11]): 13.01 mg
CC1(C)N2Cc3ccccc3C[C@H]2C(=O)N1[C@@H](CCC(=O)O)C(=O)O,,4.33%,,,,,,IC50 [1]: 248 nM; IC50 [2]: 695 nM; IC50 [4]: 388 nM; IC50 [5]: 808 nM; Activity (Rattus norvegicus [11]): 18.57 mg
O=C(O)[C@H](Cc1c[nH]cn1)NC(=O)[C@@H]1Cc2ccccc2CN1 (H-[Tic]-His-OH),20.86 mg,,,,,,,
CSCC[C@H](NC(=O)[C@@H]1Cc2ccccc2CN1)C(=O)O (H-[Tic]-Met-OH),21.74 mg,,,,,,,
COC(=O)[C@H](C(C)O)N1C(=O)[C@@H]2Cc3ccccc3CN2C1(C)C (stereo partly specified),,35.21%,59.9%,45%,57.2%,20.01 mg,46.3%,
COC(=O)[C@H](CCC(N)=O)N1C(=O)[C@@H]2Cc3ccccc3CN2C1(C)C,,38.61%,25.9%,48.1%,69%,22.7 mg,31.8%,
COC(=O)[C@H](CC(N)=O)N1C(=O)[C@@H]2Cc3ccccc3CN2C1(C)C,,47.89%,25.8%,30.1%,19.8%,19.54 mg,33.9%,
O=C(O)[C@H](CS)NC(=O)[C@@H]1Cc2ccccc2CN1 (H-[Tic]-Cys-OH),20.91 mg,,,,,,,
COC(=O)[C@H](C)N1C(=O)[C@@H]2Cc3ccccc3CN2C1(C)C,,34.1%,46.3%,40.5%,11.7%,22.51 mg,10.2%,
COC(=O)[C@H](Cc1ccc(O)cc1)N1C(=O)[C@@H]2Cc3ccccc3CN2C1(C)C,,15.56%,59%,52.2%,25.3%,23.71 mg,53.1%,
O=C(O)[C@@H](NC(=O)[C@@H]1Cc2ccccc2CN1)NC1CCC1,20.25 mg,,,,,,,IC50 [1]: 364 nM; IC50 [2]: 1400 nM; IC50 [4]: 103 nM; IC50 [5]: 185 nM
COC(=O)[C@H](CCCCNC(=O)OCc1ccccc1)N1C(=O)[C@@H]2Cc3ccccc3CN2C1(C)C,,68.21%,11.2%,33.7%,18.4%,17.14 mg,20.9%,
COC(=O)[C@H](CC(C)C)N1C(=O)[C@@H]2Cc3ccccc3CN2C1(C)C,,74.68%,29.2%,37.5%,38.3%,14.1 mg,31.4%,
O=C(O)[C@H](Cc1ccc(O)cc1)NC(=O)[C@@H]1Cc2ccccc2CN1 (H-[Tic]-Tyr-OH),19.31 mg,,,,,,,
NCCCC[C@H](NC(=O)[C@@H]1Cc2ccccc2CN1)C(=O)O (H-[Tic]-Lys-OH),21.28 mg,,,,,,,
COC(=O)[C@H](CCSC)N1C(=O)[C@@H]2Cc3ccccc3CN2C1(C)C,,43.06%,31.9%,30.1%,36.8%,20.11 mg,34%,
COC(=O)[C@H](C(C)C)N1C(=O)[C@@H]2Cc3ccccc3CN2C1(C)C,,54.99%,34.6%,32.4%,30.9%,15.66 mg,35%,
O=C(O)[C@H](Cc1ccccc1)NC(=O)[C@@H]1Cc2ccccc2CN1 (H-[Tic]-Phe-OH),19.11 mg,,,,,,,
N=C(N)NCCC[C@H](NC(=O)[C@@H]1Cc2ccccc2CN1)C(=O)O (H-[Tic]-Arg-OH),18.73 mg,,,,,,,
CC(C)C[C@H](NC(=O)[C@@H]1Cc2ccccc2CN1)C(=O)O (H-[Tic]-Leu-OH),20.23 mg,,,,,,,
COC(=O)[C@H](Cc1ccccc1)N1C(=O)[C@@H]2Cc3ccccc3CN2C1(C)C,,32.18%,56.3%,46.8%,57.8%,20.62 mg,44.5%,

# — ChEMBL document CHEMBL1641479, “2-Substituted (S)-2-(3,3-dimethyl-1-oxo-10,10a-dihydroimidazo[1,5-b]isoquinolin-2(1H,3H,5H)-yl)acetic acids: Conformational prediction, synthesis, anti-thrombotic and vasodilative evaluation” (Bioorg Med Chem, 2011)
